Where a name gives a salt, the structure may show the parent alone. Bounds are passed on as bounds.

Assay [1] relates to PC-3. As to the kind of experiment: Cytotoxicity against human PC3 cells assessed as inhibition of cell viability after 48 hrs by MTT assay. Conditions: PC-3, 48 h. Type of assay: functional, cell-based. Summed up: (§1)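 Cells were seeded at 2.5‒5 x 10^3 per well in DMEM or RPMI with 10% FBS and grown 24 h at 37 °C under CO2. Compounds diluted in medium were added alongside vehicle control for 48 h. MTT (0.5 mg/mL) was added for 4 h, formazan dissolved in DMSO and absorbance read at 570 nm. IC50 is the concentration giving 50% loss of viability; mean ± SD of three experiments, each in triplicate.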

The next assay deals with HeLa. As to the kind of experiment: Cytotoxicity against human HeLa cells assessed as inhibition of cell viability after 48 hrs by MTT assay. Type of assay: functional, cell-based. The procedure, abridged:
as §1

The subject of a further assay is HGC-27. Description: Cytotoxicity against human HGC27 cells assessed as inhibition of cell viability after 48 hrs by MTT assay. It is filed as functional, cell-based. Conditions: HGC-27, 48 h. The procedure, abridged: as §1
The test system of assay [2] is NCI-H460. Description: Cytotoxicity against human NCI-H460 cells assessed as inhibition of cell viability after 48 hrs by MTT assay. Type of assay: functional, cell-based. The settings on record: NCI-H460, 48 h. The procedure, abridged: as §1
Background: Formazan colour is commonly taken as a measure of viable cells.

The test system of assay [3] is DU-145. Description: Cytotoxicity against human DU145 cells assessed as inhibition of cell viability after 48 hrs by MTT assay. It is filed as functional, cell-based. The settings on record: DU-145, 48 h. Summed up:
as §1

In a further assay the test system is 4T1. Description: Cytotoxicity against mouse 4T1 cells assessed as inhibition of cell viability after 48 hrs by MTT assay. It is filed as functional, cell-based. The settings on record: 4T1, 48 h. The procedure, abridged: as §1
Assay [4] relates to NCI-H460. Description: Potency index, ratio of curcumin IC50 to test compound IC50 for human NCI-H460 cells. Type of assay: functional.
For assay [5], the system named is DU-145. As to the kind of experiment: Potency index, ratio of curcumin IC50 to test compound IC50 for human DU145 cells. It is filed as functional.
For assay [6], the system named is PC-3. Description: Potency index, ratio of curcumin IC50 to test compound IC50 for human PC3 cells. Type of assay: functional.

The term IC50 denotes the midpoint of a concentration-inhibition curve. `COc1cc(/C=C/C(=O)CC(=O)/C=C/c2ccc(O)c(OC)c2)ccc1O` [CURCUMIN]: the IC50 in the assay with PC-3 [1] was determined as 18.7 µM.

Consider `COc1ccc(/C=C/C(=O)/C=C/c2nc3ccccn3c2-c2ccc(F)c(F)c2)cc1OC`, for which the IC50 with HeLa was 5.58 µM; in the assay with HGC-27 it was 3.38 µM; in the assay on NCI-H460 [2], 3.01 µM; in the assay with DU-145 [3], 4.87 µM; with PC-3 [1] it was 5.43 µM; in the assay on 4T1 it was 3.45 µM. For the same compound, the “Ratio IC50” value with NCI-H460 [4] amounted to 5.7; with DU-145 [5], 6.8; with PC-3 [6], 3.4.

Regarding `COc1ccc(/C=C/C(=O)/C=C/c2nc3ccccn3c2-c2ccccc2)cc1`, the IC50 in the assay with HeLa, in the assay on HGC-27, with NCI-H460 [2], in the assay with DU-145 [3], with PC-3 [1] and in the assay on 4T1 was greater than 10 µM in each case.

For the compound `COc1ccc(-c2c(/C=C/C(=O)/C=C/c3ccc(OC)c(OC)c3)nc3ccccn23)cc1`, the IC50 is 6.66 µM in the assay with HeLa; 7.84 µM in the assay with HGC-27; 4.28 µM in the assay with NCI-H460 [2]; 4 µM with DU-145 [3]; 3.64 µM in the assay with PC-3 [1]; 5.61 µM in the assay with 4T1. Also, the entries for the “Ratio IC50” value with NCI-H460 [4], in the assay with DU-145 [5] and with PC-3 [6] were 4, 8.3 and 5.1, respectively.

Turning to `COc1ccc(/C=C/C(=O)/C=C/c2nc3ccccn3c2-c2ccccc2)c(OC)c1`, the IC50 with HeLa, with HGC-27, in the assay on NCI-H460 [2], with DU-145 [3], in the assay with PC-3 [1] and in the assay on 4T1 was greater than 10 µM in each case.

Consider `COc1ccc(-c2c(/C=C/C(=O)/C=C/c3cc(OC)c(OC)cc3OC)nc3ccccn23)cc1`, for which the IC50 is 9.41 µM with HeLa; 8.77 µM with HGC-27; 5.52 µM in the assay with NCI-H460 [2]; 5.63 µM in the assay on DU-145 [3]; 7.24 µM in the assay with PC-3 [1]; 4.69 µM in the assay with 4T1. For the same compound, the figures for the “Ratio IC50” value in the assay with NCI-H460 [4], in the assay on DU-145 [5] and with PC-3 [6] were 3.1, 5.9 and 2.6, respectively.

As to `COc1ccc(OC)c(/C=C/C(=O)/C=C/c2nc3ccccn3c2-c2ccc(F)c(F)c2)c1`, the IC50 in the assay on HeLa stood at 4.93 µM; with HGC-27, 6.35 µM; with NCI-H460 [2], 3.11 µM; in the assay on DU-145 [3], 4.19 µM; in the assay on PC-3 [1] it was 2.84 µM; in the assay with 4T1 it was 3.27 µM. For the same compound, the entries for the “Ratio IC50” value in the assay with NCI-H460 [4], with DU-145 [5] and in the assay with PC-3 [6] were 5.5, 7.9 and 6.6, respectively.

Regarding `COc1ccc(/C=C/C(=O)/C=C/c2nc3ccccn3c2-c2ccc(OC)cc2)cc1`, the IC50 in the assay on HeLa, in the assay with HGC-27, in the assay on NCI-H460 [2], with DU-145 [3], with PC-3 [1] and in the assay with 4T1 was greater than 10 µM in each case.

Take `COc1ccc(/C=C/C(=O)/C=C/c2nc3ccccn3c2-c2ccc(F)c(F)c2)c(OC)c1`: the IC50 in the assay on HeLa amounted to 8.41 µM; in the assay with HGC-27 it was 10.3 µM; in the assay with NCI-H460 [2], 9.53 µM; with DU-145 [3], 8.46 µM; in the assay with PC-3 [1] it was 8.94 µM; in the assay with 4T1 it was 9.72 µM. Besides, the “Ratio IC50” value in the assay with NCI-H460 [4] is 1.8; in the assay on DU-145 [5], 3.9; with PC-3 [6], 2.1.

As to `COc1cccc(-c2c(/C=C/C(=O)/C=C/c3ccc(OC)c(OC)c3)nc3ccccn23)c1`, the IC50 with HeLa, with HGC-27, in the assay on NCI-H460 [2], in the assay on DU-145 [3], with PC-3 [1] and in the assay on 4T1 was greater than 10 µM in each case.

Turning to `COc1ccc(/C=C/C(=O)/C=C/c2nc3ccccn3c2-c2cccc(OC)c2)cc1`, the IC50 with HeLa, in the assay on HGC-27, in the assay on NCI-H460 [2], in the assay on DU-145 [3], in the assay on PC-3 [1] and with 4T1 was greater than 10 µM throughout.

As to `COc1ccc(/C=C/C(=O)/C=C/c2nc3ccccn3c2-c2ccccc2)cc1OC`, the IC50 with HeLa, with HGC-27, with NCI-H460 [2], with DU-145 [3], in the assay with PC-3 [1] and with 4T1 was greater than 10 µM each time.

Turning to `COc1ccc(OC)c(/C=C/C(=O)/C=C/c2nc3ccccn3c2-c2ccccc2)c1`, the IC50 in the assay on HeLa was 5.51 µM; in the assay with HGC-27 it was 7.08 µM; in the assay on NCI-H460 [2] it was 4.01 µM; with DU-145 [3], 3.38 µM; with PC-3 [1], 3.03 µM; in the assay with 4T1, 3.38 µM. For the same compound, the “Ratio IC50” value with NCI-H460 [4] came out at 4.3; with DU-145 [5], 9.8; in the assay with PC-3 [6], 6.1.

As for `COc1cccc(-c2c(/C=C/C(=O)/C=C/c3ccc(OC)cc3OC)nc3ccccn23)c1`, the IC50 with HeLa, with HGC-27, with NCI-H460 [2], with DU-145 [3], in the assay on PC-3 [1] and in the assay on 4T1 was greater than 10 µM in each case.

For the compound `COc1cccc(-c2c(/C=C/C(=O)/C=C/c3cc(OC)ccc3OC)nc3ccccn23)c1`, the IC50 with HeLa, in the assay on HGC-27, with NCI-H460 [2], with DU-145 [3], with PC-3 [1] and in the assay with 4T1 was greater than 10 µM each time.

Turning to `COc1cc(OC)c(/C=C/C(=O)/C=C/c2nc3ccccn3c2-c2ccccc2)c(OC)c1`, the IC50 in the assay on HeLa, in the assay with HGC-27, with NCI-H460 [2], in the assay with DU-145 [3], in the assay on PC-3 [1] and with 4T1 was greater than 10 µM in each case.

`COc1ccc(/C=C/C(=O)/C=C/c2nc3ccccn3c2-c2ccc(F)c(F)c2)cc1`: the IC50 in the assay on HeLa, in the assay with HGC-27, in the assay on NCI-H460 [2], with DU-145 [3], with PC-3 [1] and with 4T1 was greater than 10 µM in each case.

With `CC[C@]1(O)C[C@H]2CN(CCc3c([nH]c4ccccc34)[C@@](C(=O)OC)(c3cc4c(cc3OC)N(C=O)[C@H]3[C@@](O)(C(=O)OC)[C@H](OC(C)=O)[C@]5(CC)C=CCN6CC[C@]43[C@@H]65)C2)C1` [VINCRISTINE SULFATE], the IC50 in the assay with DU-145 [3] stood at 71.8 µM.

For the compound `COc1ccc(-c2c(/C=C/C(=O)/C=C/c3ccc(OC)cc3OC)nc3ccccn23)cc1`, the IC50 with HeLa, in the assay with HGC-27, with NCI-H460 [2], with DU-145 [3], in the assay with PC-3 [1] and with 4T1 was greater than 10 µM throughout.

For the compound `COc1cc(OC)c(OC)cc1/C=C/C(=O)/C=C/c1nc2ccccn2c1-c1ccccc1`, the IC50 amounted to 1.67 µM in the assay with HeLa; 5.38 µM with HGC-27; 2.84 µM in the assay with NCI-H460 [2]; 3.71 µM in the assay on DU-145 [3]; 2.75 µM in the assay on PC-3 [1]; 1.68 µM in the assay on 4T1. In addition, the “Ratio IC50” value came out at 6 with NCI-H460 [4], 8.9 in the assay with DU-145 [5] and 6.8 in the assay with PC-3 [6].

With `COc1ccc(-c2c(/C=C/C(=O)/C=C/c3cc(OC)ccc3OC)nc3ccccn23)cc1`, the IC50 with HeLa, in the assay with HGC-27, in the assay with NCI-H460 [2], in the assay on DU-145 [3], in the assay on PC-3 [1] and with 4T1 was greater than 10 µM throughout.

Source of the values: ChEMBL document CHEMBL4251576, “Synthesis and biological evaluation of curcumin inspired imidazo[1,2-a]pyridine analogues as tubulin polymerization inhibitors” (Eur J Med Chem, 2018).
